Measurements gathered from unrelated publications.
Compare with care: the assays were run in different laboratories.
rep papain-like protease: Replicase polyprotein 1ab, papain-like protease (rep, Porcine epidemic diarrhea virus, UniProt P0C6Y4)
SLC6A4: Sodium-dependent serotonin transporter (SLC6A4, Homo sapiens, UniProt P31645)
rep main protease: Replicase polyprotein 1ab, main protease (rep, Porcine epidemic diarrhea virus, UniProt P0C6Y4)
DRD1: D(1A) dopamine receptor (DRD1, Homo sapiens, UniProt P21728)

Compound | target | observed | mode | technique | concentration | setting | inhibition [%]
O=C(NCc1cc(O)c(O)c(Br)c1)c1ccc2ccccc2n1 | rep papain-like protease | enzyme activity | inhibitor | FRET | 10 µM |  | 45.5
CCOC(=O)[C@@]12C[C@@H]1[C@@H](n1cnc3c(Nc4ccccc4)nc(I)nc31)[C@H](O)[C@@H]2O | SLC6A4 | ligand displacement |  | radioligand | 10 µM |  | -12
CC(C)C(C(=O)NCc1cc(O)c(O)c(Br)c1)c1ccc(Cl)cc1 (stereo not drawn) | rep main protease | enzyme activity | inhibitor | FRET | 10 µM |  | 41.9
CCOC(=O)[C@@]12C[C@@H]1[C@@H](n1cnc3c(NCCCCc4ccccc4)nc(I)nc31)[C@H](O)[C@@H]2O | SLC6A4 | ligand displacement |  | radioligand | 10 µM |  | 20
NC/C(=C\F)COc1cccc(Cn2c(=S)[nH]c(=O)c3[nH]cnc32)c1 | DRD1 | ligand displacement |  | radioligand | 10 µM |  | < 50
OC[C@@]12C[C@@H]1[C@@H](n1cnc3c(NC(C4CCC4)C4CCC4)nc(C#Cc4ccc(Cl)s4)nc31)[C@H](O)[C@@H]2O | SLC6A4 | ligand displacement |  | radioligand | 10 µM |  | 15
Cc1cc(O)c(-c2ccc([C@@H](C)CN(C)C)cc2)c2c1[nH]c(=O)c1sccc12 | STE20-related kinase adapter protein alpha (STRADA, Homo sapiens, UniProt Q7RTN6) | enzyme activity | inhibitor |  | 0.1 µM |  | 14.8
C#Cc1cc(-c2cc(Nc3nc(N[C@@H](C)c4ccc(F)cn4)ncc3Cl)n[nH]2)ccc1C=O | Serine/threonine-protein kinase Nek2 (NEK2, Homo sapiens, UniProt P51955) | enzyme activity | inhibitor |  | 0.2 µM |  | 22.5
CCOC(=O)[C@@]12C[C@@H]1[C@@H](n1cnc3c(NCc4cccc(Cl)c4)nc(I)nc31)[C@H](O)[C@@H]2O | SLC6A4 | ligand displacement |  | radioligand | 10 µM |  | -5
Cc1ccccc1C(=O)NCc1cc(O)c(O)c(Br)c1 | rep papain-like protease | enzyme activity | inhibitor | FRET | 10 µM |  | 115
CCN1/C(=C/C(C)=O)Sc2ccc(F)cc21 | DRD1 | ligand displacement |  | radioligand | 10 µM |  | 7.04
O=C(NCc1cc(O)c(O)c(Br)c1)c1cccc(Br)c1 | rep main protease | enzyme activity | inhibitor | FRET | 10 µM |  | 98.4
CCOC(=O)[C@@]12C[C@@H]1[C@@H](n1cnc3c(NCCCCCc4ccccc4)nc(C#Cc4ccc(Cl)s4)nc31)[C@H](O)[C@@H]2O | SLC6A4 | ligand displacement |  | radioligand | 10 µM | cell membranes | 1
O=C(NCc1cc(O)c(O)c(Br)c1)c1cccc(CCl)c1 | rep papain-like protease | enzyme activity | inhibitor | FRET | 10 µM |  | 103
Cc1cc(F)cc2c(CCC(=O)N[C@@H]3C(=O)NC[C@H]3O)c(-c3ccc(F)cc3)[nH]c12 | DRD1 | cell-free assay |  |  | 10 µM |  | 11
